In data set [1] the target is T1, Casein kinase II subunit alpha (Homo sapiens, UniProt P68400). Nature of the data set: Competitive binding affinity to CK2alpha (1 to 335 residues) (unknown origin) at 10 uM in presence of IP6 by nESI-MS analysis. In a few lines: (§1)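 Native nESI-MS of CK2α residues 1–335 (10 μM) after buffer exchange into 0.50 M ammonium acetate pH 8.5 with 5% (v/v) DMSO. […] Capillary was 1.6–2.0 kV, cone 30–90 V, collision 10 V, source 20 °C; CsI calibration. Ligand binding was read from the charge-state spectra.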
Target sequence in this assay (P68400 whole entry, looked up, the tested form may be a part): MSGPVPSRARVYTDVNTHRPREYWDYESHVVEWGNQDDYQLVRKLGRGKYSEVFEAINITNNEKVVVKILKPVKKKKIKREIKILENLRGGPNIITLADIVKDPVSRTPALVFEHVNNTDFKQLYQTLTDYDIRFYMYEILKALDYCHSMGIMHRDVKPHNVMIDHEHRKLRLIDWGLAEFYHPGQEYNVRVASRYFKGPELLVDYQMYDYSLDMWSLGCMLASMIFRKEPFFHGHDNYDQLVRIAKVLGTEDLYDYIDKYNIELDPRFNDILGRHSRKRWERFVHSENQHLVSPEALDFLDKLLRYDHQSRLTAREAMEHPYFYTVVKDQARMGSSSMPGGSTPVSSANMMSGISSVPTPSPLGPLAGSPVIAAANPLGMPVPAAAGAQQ

In data set [2] the target is T1, Casein kinase II subunit alpha. Nature of the data set: Competitive binding affinity to CK2alpha (1 to 335 residues) (unknown origin) at 10 uM in presence of IP6 by native mass spectrometry. In a few lines: as §1
Target sequence in this assay (P68400 whole entry, looked up, the tested form may be a part): as above
Data set [3] has the same target. In words: Mixed-type inhibition of recombinant human GST-tagged CK2alpha in presence of ATP by Lineweaver-Burk plot analysis.
Target sequence in this assay (P68400 whole entry, the tested form may be a part): as the sequence (P68400 whole entry, looked up, the tested form may be a part) above
For data set [4] the target is unchanged. Nature of the data set: Non-ATP competitive binding affinity to GST-tagged CK2alpha (unknown origin) assessed as melting temperature at 50 uM by temperature-dependent circular dichroism (reference value: […] degC).
Target sequence in this assay (P68400 whole entry, looked up, the tested form may be a part): as above
The target is the same in data set [5]. Nature of the data set: Inhibition of recombinant human GST-tagged CK2alpha in presence of ATP by radiometric kinase assay.
Target sequence in this assay (P68400 whole entry, the tested form may be a part): as the sequence (P68400 whole entry, looked up, the tested form may be a part) above
Data set [6] has the same target. In words: Competitive binding affinity to CK2alpha (1 to 335 residues) (unknown origin) at 10 uM in presence of IP6 by nESI-MS analysis.
Target sequence in this assay (P68400 whole entry, looked up, the tested form may be a part): as above
Data set [7] is described as follows: Solubility of the compound in water. The data set is classed as physicochemical. Conditions: buffer.
Data set [8] deals with T1, Casein kinase II subunit alpha. Nature of the data set: Competitive binding affinity to CK2alpha (1 to 335 residues) (unknown origin) at 10 uM by native mass spectrometry. In a few lines:
as §1
Target sequence in this assay (P68400 whole entry, looked up, the tested form may be a part): as above

Data set [9] shares this target. Nature of the data set: Binding affinity to CK2alpha (unknown origin) at 500 uM in presence of kinase inhibitor CX-4945 by STD-based NMR spectroscopy. The gist of the method:
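STD NMR at 600 MHz and 293 K in PBS pH 7.3 with 10 mM NaCl, 2 mM MgCl2 and 10% D2O. […] On-resonance protein saturation was at 0.6 ppm for 2 s. STD factors were normalized so the highest STD factor is 100%.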
Target sequence in this assay (P68400 whole entry, looked up, the tested form may be a part): as above

For data set [10] the target is unchanged. In words: Inhibition of recombinant human GST-tagged CK2alpha at 10 uM in presence of ATP by radiometric kinase assay relative to control. In a few lines: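 Radiometric assay of CK2α with 100 μM ATP. Single-concentration percent inhibition at 10 μM relative to control. Values are the mean of ≥2 experiments.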
In data set [11] the target is Casein kinase II alpha/beta (Homo sapiens) (UniProt P67870+P68400). Nature of the data set: Inhibition of recombinant human GST-tagged CK2alpha2/CK2beta2 at 15 uM in presence of ATP by radiometric kinase assay. In kind it is protein-complex assay.
The target in data set [12] is T1, Casein kinase II subunit alpha. In words: Inhibition of recombinant human GST-tagged CK2alpha at 15 uM in presence of varying substrate levels by radiometric kinase assay.
Data set [13] shares this target. In words: Inhibition of recombinant human GST-tagged CK2alpha at 15 uM in presence of varying ATP levels by radiometric kinase assay.
Data set [14] has as its target Homeodomain-interacting protein kinase 3 (Homo sapiens) (UniProt Q9H422). Nature of the data set: Inhibition of HIPK3 (unknown origin) assessed as residual activity at 50 uM relative to control. In a few lines: (§2)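 Selectivity profiling against a panel of 44 human kinases. For each kinase, ATP was set to that kinase's Km. Values are residual activity in duplicate assays.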

The target in data set [15] is Death-associated protein kinase 3 (Homo sapiens) (UniProt O43293). In words: Inhibition of DAPK3 (unknown origin) assessed as residual activity at 50 uM relative to control. In a few lines: as §2
The target of data set [16] is Rho-associated protein kinase 1 (Homo sapiens) (UniProt Q13464). In words: Inhibition of ROCK1 (unknown origin) assessed as residual activity at 50 uM relative to control. The gist of the method:
(§3)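 Profiling panel of 44 human kinases. ATP set to each kinase's Km. Run in duplicate; duplicates within 15–17% of each other.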

The target in data set [17] is Dual specificity mitogen-activated protein kinase kinase 1 (Homo sapiens) (UniProt Q02750). In words: Inhibition of MEK1 (unknown origin) assessed as residual activity at 50 uM relative to control. In a few lines: as §2
Data set [18] has as its target Myosin light chain kinase 2, skeletal/cardiac muscle (Homo sapiens) (UniProt Q9H1R3). Nature of the data set: Inhibition of MLCK2 (unknown origin) assessed as residual activity at 50 uM relative to control. In a few lines:
as §2

The target of data set [19] is Protein kinase C alpha type (Homo sapiens) (UniProt P17252). Nature of the data set: Inhibition of PKCalpha (unknown origin) assessed as residual activity at 50 uM relative to control. In a few lines: as §3
Data set [20] has as its target Dual specificity protein kinase CLK4 (Homo sapiens) (UniProt Q9HAZ1). In words: Inhibition of CLK4 (unknown origin) assessed as residual activity at 50 uM relative to control. The gist of the method: as §2
In data set [21] the target is Casein kinase I isoform gamma-1 (Homo sapiens) (UniProt Q9HCP0). Nature of the data set: Inhibition of CK1gamma1 (unknown origin) assessed as residual activity at 50 uM relative to control. In a few lines: as §2
Data set [22] concerns the target Serine/threonine-protein kinase Chk2 (Homo sapiens) (UniProt O96017). In words: Inhibition of CHK2 (unknown origin) assessed as residual activity at 50 uM relative to control. The gist of the method:
as §2

The target of data set [23] is Tyrosine-protein kinase ABL1 (Homo sapiens) (UniProt P00519). Nature of the data set: Inhibition of ABL (unknown origin) assessed as residual activity at 50 uM relative to control. In a few lines: as §2
The target of data set [24] is Dual specificity protein kinase CLK2 (Homo sapiens) (UniProt P49760). Nature of the data set: Inhibition of CLK2 (unknown origin) assessed as residual activity at 50 uM relative to control. The gist of the method: as §2
Data set [25] concerns the target Serine/threonine-protein kinase haspin (Homo sapiens) (UniProt Q8TF76). In words: Inhibition of haspin (unknown origin) assessed as residual activity at 50 uM relative to control. In a few lines: as §3
Data set [26] has as its target Dual specificity tyrosine-phosphorylation-regulated kinase 1A (Homo sapiens) (UniProt Q13627). In words: Inhibition of DYRK1A (unknown origin) assessed as residual activity at 50 uM relative to control. In a few lines:
as §2

The target of data set [27] is Cyclin-dependent kinase 1/cyclin B1 (Homo sapiens) (UniProt P06493+P14635). In words: Inhibition of CDK1/cyclin B (unknown origin) assessed as residual activity at 50 uM relative to control. The data set is classed as protein-complex assay. The gist of the method: as §2
Data set [28] deals with Serine/threonine-protein kinase pim-1 (Homo sapiens) (UniProt P11309). Nature of the data set: Inhibition of PIM1 (unknown origin) assessed as residual activity at 50 uM relative to control. In a few lines:
as §2

Data set [29] addresses Cyclin-dependent kinase 2/cyclin E1 (Homo sapiens) (UniProt P24864+P24941). In words: Inhibition of CDK2/cyclin E (unknown origin) assessed as residual activity at 50 uM relative to control. In kind it is protein-complex assay. The gist of the method: as §2
Data set [30] has as its target Tyrosine-protein kinase JAK2 (Homo sapiens) (UniProt O60674). Nature of the data set: Inhibition of JAK2 (unknown origin) assessed as residual activity at 50 uM relative to control. In a few lines: as §2
Data set [31] concerns the target Receptor-interacting serine/threonine-protein kinase 2 (Homo sapiens) (UniProt O43353). Nature of the data set: Inhibition of RIPK2 (unknown origin) assessed as residual activity at 50 uM relative to control. In a few lines: as §3
Data set [32] has as its target Dual specificity protein kinase CLK1 (Homo sapiens) (UniProt P49759). In words: Inhibition of CLK1 (unknown origin) assessed as residual activity at 50 uM relative to control. The gist of the method: as §2
The target of data set [33] is Homeodomain-interacting protein kinase 2 (Homo sapiens) (UniProt Q9H2X6). In words: Inhibition of HIPK2 (unknown origin) assessed as residual activity at 50 uM relative to control. In a few lines:
as §2

Data set [34] addresses Serine/threonine-protein kinase TBK1 (Homo sapiens) (UniProt Q9UHD2). In words: Inhibition of TBK1 (unknown origin) assessed as residual activity at 50 uM relative to control. The gist of the method: as §3
Data set [35] has as its target Epidermal growth factor receptor (Homo sapiens) (UniProt P00533). Nature of the data set: Inhibition of EGFR (unknown origin) assessed as residual activity at 50 uM relative to control. In a few lines: as §2
Data set [36] concerns the target Activin receptor type-1 (Homo sapiens) (UniProt Q04771). Nature of the data set: Inhibition of ALK2 (unknown origin) assessed as residual activity at 50 uM relative to control. The gist of the method:
as §2

The target in data set [37] is Platelet-derived growth factor receptor alpha (Homo sapiens) (UniProt P16234). In words: Inhibition of PDGFRalpha (unknown origin) assessed as residual activity at 50 uM relative to control. In a few lines:
as §2

Data set [38] concerns the target Glycogen synthase kinase-3 beta (Homo sapiens) (UniProt P49841). Nature of the data set: Inhibition of GSK3beta (unknown origin) assessed as residual activity at 50 uM relative to control. The gist of the method:
as §2

Data set [39] deals with Ephrin type-A receptor 4 (Homo sapiens) (UniProt P54764). Nature of the data set: Inhibition of EPHA4 (unknown origin) assessed as residual activity at 50 uM relative to control. The gist of the method: as §2
In data set [40] the target is Mast/stem cell growth factor receptor Kit (Homo sapiens) (UniProt P10721). In words: Inhibition of cKIT (unknown origin) assessed as residual activity at 50 uM relative to control. In a few lines:
as §3

Data set [41] deals with Dual specificity protein kinase CLK3 (Homo sapiens) (UniProt P49761). In words: Inhibition of CLK3 (unknown origin) assessed as residual activity at 50 uM relative to control. The gist of the method:
as §2

Data set [42] addresses Muscle, skeletal receptor tyrosine-protein kinase (Homo sapiens) (UniProt O15146). Nature of the data set: Inhibition of MUSK (unknown origin) assessed as residual activity at 50 uM relative to control. In a few lines: as §2
In data set [43] the target is MAP kinase-interacting serine/threonine-protein kinase 1 (Homo sapiens) (UniProt Q9BUB5). In words: Inhibition of MNK1 (unknown origin) assessed as residual activity at 50 uM relative to control. The gist of the method:
as §2

Active and inactive are the calls of the source. The calls are words filed in the database; no cut-off is given here.

Chain of Homeodomain-interacting protein kinase 3 (Homo sapiens) (Q9H422 whole entry, looked up): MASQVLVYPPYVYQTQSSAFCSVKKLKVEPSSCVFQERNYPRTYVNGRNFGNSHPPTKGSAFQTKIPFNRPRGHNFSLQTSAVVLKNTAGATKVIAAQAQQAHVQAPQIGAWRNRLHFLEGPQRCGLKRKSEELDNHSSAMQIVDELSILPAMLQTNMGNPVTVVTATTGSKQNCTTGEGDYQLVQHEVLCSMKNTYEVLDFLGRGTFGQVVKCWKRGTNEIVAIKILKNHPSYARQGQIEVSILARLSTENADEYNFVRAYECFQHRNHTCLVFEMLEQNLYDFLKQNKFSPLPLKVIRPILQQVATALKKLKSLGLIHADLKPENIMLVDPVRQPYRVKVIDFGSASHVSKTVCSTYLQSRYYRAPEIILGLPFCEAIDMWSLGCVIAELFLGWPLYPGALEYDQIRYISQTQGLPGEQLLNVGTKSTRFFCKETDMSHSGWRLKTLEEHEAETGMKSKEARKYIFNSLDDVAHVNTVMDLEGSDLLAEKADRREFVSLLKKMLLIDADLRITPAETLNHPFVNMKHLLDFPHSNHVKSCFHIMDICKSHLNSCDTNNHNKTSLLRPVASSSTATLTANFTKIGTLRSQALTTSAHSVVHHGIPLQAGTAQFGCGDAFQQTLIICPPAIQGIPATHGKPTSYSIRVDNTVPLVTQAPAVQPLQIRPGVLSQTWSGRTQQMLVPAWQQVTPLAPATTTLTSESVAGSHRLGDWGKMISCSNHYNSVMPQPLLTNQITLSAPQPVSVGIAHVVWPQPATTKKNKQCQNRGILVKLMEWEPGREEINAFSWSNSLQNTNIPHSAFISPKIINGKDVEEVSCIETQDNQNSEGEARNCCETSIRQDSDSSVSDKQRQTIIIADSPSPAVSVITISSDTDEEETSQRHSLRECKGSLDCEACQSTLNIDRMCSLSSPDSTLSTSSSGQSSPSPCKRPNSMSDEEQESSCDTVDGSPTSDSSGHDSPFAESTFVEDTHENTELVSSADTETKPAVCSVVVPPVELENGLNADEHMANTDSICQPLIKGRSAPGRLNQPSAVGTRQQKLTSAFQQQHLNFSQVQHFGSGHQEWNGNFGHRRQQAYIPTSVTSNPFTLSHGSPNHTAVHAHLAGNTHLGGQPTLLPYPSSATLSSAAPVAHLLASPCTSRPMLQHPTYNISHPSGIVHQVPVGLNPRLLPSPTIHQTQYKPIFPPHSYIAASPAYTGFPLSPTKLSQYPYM
Chain of Rho-associated protein kinase 1 (Homo sapiens) (Q13464 2-1354 limits assumed): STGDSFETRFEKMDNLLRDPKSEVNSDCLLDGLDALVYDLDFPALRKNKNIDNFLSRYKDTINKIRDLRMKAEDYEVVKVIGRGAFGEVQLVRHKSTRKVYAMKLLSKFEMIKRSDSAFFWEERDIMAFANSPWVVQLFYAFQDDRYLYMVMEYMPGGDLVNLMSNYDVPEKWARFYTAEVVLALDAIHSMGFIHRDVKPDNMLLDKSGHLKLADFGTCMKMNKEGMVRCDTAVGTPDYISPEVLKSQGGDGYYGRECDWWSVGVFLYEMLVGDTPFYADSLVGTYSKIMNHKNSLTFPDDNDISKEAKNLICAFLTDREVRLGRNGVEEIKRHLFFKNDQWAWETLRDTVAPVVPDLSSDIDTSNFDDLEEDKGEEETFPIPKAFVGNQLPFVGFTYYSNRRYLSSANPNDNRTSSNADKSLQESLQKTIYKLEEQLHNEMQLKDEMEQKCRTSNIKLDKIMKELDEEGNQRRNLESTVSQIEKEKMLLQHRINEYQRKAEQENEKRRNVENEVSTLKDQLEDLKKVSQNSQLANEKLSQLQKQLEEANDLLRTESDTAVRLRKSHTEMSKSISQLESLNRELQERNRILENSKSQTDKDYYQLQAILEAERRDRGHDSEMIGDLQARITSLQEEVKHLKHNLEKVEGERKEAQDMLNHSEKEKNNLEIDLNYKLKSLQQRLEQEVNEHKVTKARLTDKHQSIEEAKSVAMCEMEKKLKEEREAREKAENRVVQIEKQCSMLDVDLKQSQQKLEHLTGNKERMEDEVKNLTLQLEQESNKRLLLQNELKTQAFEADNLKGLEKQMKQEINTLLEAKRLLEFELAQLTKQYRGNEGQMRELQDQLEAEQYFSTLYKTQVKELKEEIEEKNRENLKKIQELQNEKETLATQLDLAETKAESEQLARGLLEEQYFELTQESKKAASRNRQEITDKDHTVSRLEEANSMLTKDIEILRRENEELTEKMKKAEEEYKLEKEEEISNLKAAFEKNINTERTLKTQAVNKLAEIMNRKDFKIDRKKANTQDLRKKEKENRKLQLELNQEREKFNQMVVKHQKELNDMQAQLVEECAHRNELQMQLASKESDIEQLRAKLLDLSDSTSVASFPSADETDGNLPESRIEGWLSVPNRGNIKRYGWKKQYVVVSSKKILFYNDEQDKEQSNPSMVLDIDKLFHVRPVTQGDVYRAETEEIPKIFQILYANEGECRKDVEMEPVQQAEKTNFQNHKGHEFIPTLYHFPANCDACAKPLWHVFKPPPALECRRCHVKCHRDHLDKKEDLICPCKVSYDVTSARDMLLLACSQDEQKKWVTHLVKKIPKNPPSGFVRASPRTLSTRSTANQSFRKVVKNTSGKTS
Chain of MAP kinase-interacting serine/threonine-protein kinase 1 (Homo sapiens) (Q9BUB5 whole entry, looked up): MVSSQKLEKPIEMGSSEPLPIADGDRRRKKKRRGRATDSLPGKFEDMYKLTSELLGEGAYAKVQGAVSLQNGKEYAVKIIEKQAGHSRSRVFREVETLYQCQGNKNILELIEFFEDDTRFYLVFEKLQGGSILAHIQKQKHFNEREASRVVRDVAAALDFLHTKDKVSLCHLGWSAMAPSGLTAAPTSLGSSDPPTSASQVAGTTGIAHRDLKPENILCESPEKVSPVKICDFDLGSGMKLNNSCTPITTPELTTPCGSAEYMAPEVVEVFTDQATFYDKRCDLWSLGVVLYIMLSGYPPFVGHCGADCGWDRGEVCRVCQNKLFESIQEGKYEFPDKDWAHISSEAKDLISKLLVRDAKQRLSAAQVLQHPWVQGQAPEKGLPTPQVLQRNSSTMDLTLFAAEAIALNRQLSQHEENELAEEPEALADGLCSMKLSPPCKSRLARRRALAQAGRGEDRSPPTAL
Chain of Serine/threonine-protein kinase pim-1 (Homo sapiens) (P11309 whole entry, looked up): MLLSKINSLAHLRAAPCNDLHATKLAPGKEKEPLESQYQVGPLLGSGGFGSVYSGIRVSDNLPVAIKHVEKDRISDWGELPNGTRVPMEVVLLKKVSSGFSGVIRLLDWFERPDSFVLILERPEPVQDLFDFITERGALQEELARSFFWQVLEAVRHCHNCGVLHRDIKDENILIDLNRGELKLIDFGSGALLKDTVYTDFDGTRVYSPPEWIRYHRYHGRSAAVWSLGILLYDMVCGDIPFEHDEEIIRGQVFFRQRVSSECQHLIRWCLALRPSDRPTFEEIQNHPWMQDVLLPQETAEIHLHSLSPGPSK

Usually Ki stands for a dissociation constant, usually derived from enzyme kinetics or from competition with a known ligand. The term IC50 denotes the concentration needed to halve the response being measured. Consider `O=C(O)c1ccc(Nc2nc(-c3ccccc3)cs2)cc1`, for which the result in data set [1], in data set [6], in data set [8] and in data set [9] was Active. The outcome in data set [2] was inactive. Also, the Ki in data set [3] came to 1.1 µM. In data set [4], the Tm amounted to 50.3 °C. In addition, the IC50 in data set [5] worked out at 9 µM. Further, in data set [7], the solubility result was “Soluble”.

In the case of `O=C(O)c1ccc(Nc2nc(-c3ccccn3)cs2)cc1`, the solubility result in data set [7] is listed as “Soluble”.

Usually inhibition stands for the change of the read-out against control, counted positive when it falls. On to `COC(=O)c1ccc(Nc2nc(-c3cccc([N+](=O)[O-])c3)cs2)cc1`, for which the inhibition in [10] worked out at 9%.

As for `O=C(O)c1ccc(Nc2nccs2)cc1`, in [10], the inhibition was 0%.

Turning to `O=[N+]([O-])c1cccc(-c2csc(Nc3ccccc3)n2)c1`, the inhibition in data set [10] is 27%.

`O=C(O)c1cccc(Nc2nc(-c3cccc([N+](=O)[O-])c3)cs2)c1`: the inhibition result in [11], in [12] and in data set [13] was “Active” throughout. Further, the IC50 in data set [5] turned out to be 27.7 µM.

For `O=C(O)c1ccc(Nc2nc(-c3cccc(Br)c3)cs2)cc1`, the Activity in [14] came out at 82%; in data set [15], 104%; in [16], 107%; in data set [17], 95%; in data set [18], 39%; in [19] it was 92%. In addition, the Activity in data set [20] was found to be 39%; in [21] it was 31%; in data set [22], 72%; in data set [23], 69%; in data set [24] it was 67%; in [25], 55%. The Activity in data set [26] came to 79%; in data set [27], 78%; in data set [28] it was 57%; in [29] it was 107%; in [30], 98%; in data set [31], 86%. The Activity was 80% in data set [32]; 57% in [33]; 75% in data set [34]; 106% in [35]; 34% in data set [36]; 102% in data set [37]. Besides, the Activity turned out to be 29% in data set [38]; 27% in [39]; 116% in [40]; 86% in [41]; 90% in [42]; 101% in data set [43].

These data come from ChEMBL document CHEMBL4411337, “2-Aminothiazole Derivatives as Selective Allosteric Modulators of the Protein Kinase CK2. 1. Identification of an Allosteric Binding Site” (J Med Chem, 2019).
